# Source: the array DNA melting data of Ke et al. (doi:10.1101/2024.01.08.574731)
# Tests used:
# [1] = melting temperature; fluorescence melt of hairpins on a sequencing array, two-state fit, raised by 9.35 °C to match UV melts; conditions: sodium 0.088 M
# Summary of the method: (§1)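 Melting temperature and folding enthalpy were derived from bootstrapped two-state fits. The fitted temperatures were raised by 9.35 °C to agree with UV melts, and four replicates were combined by inverse variance. The underlying data were Cy3 fluorescence images of library hairpins, with annealed Cy3 and quencher oligos, on a sequenced MiSeq flow cell in 50 mM Na-HEPES pH 8.0, 25 mM NaCl, taken in 2.5 °C steps up to 60 °C, normalised to pre-quench Cy3 and to control constructs.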
# [2] = folding enthalpy; higher = less favourable; fluorescence melt of hairpins on a sequencing array, two-state fit; conditions: sodium 0.088 M
# Summary of the method: as §1
Sequence,Tm [1] [°C],folding enthalpy [2] [kcal/mol]
GAACATGCGAAAGCATTC (((..(((....)))))),26.6,-11
GAACATGGAAACATGCTC ((.((((....)))).)),35.3,-26.5
GAACCACGAAAGTGTTC (((.(((....)))))),43.9,-13.8
GAACCAGGAAACCGGTTC (((((.(....).))))),45.1,-36.3
GAACCCCGAAAGGGTTC (((.(((....)))))),58.9,-30.9
GAACCCGAAAGGGGCTTC ((((((....)))..))),51,-20
GAACCCGAAAGGGTGTTC ((((((....)))..))),47.8,-11.6
GAACCGAAAGGTTC (((((....))))),67.7,-25.6
GAACCGCGAAAGCGTTTC (((.(((....))).))),42.3,-20.5
GAACCGGGAAACCAGTTC ((((.((....)).)))),36.5,-26.2
GAACCTGAAAAGGTTC ((((((....)))))),60.6,-31.8
GAACCTGGAAACAGATTC (((.(((....))).))),31.9,-17.9
GAACGACGAAAGTCTTTC (((.(((....))).))),39.3,-24.4
GAACGCCGAAAGGCCTTC (((.(((....))).))),34.5,-13.1
GAACGCGAAAGCGACTTC ((((((....)))..))),46.1,-13.8
GAACGCGAAAGCGCATTC ((((((....)))..))),25.9,-7.58
GAACGCGAAAGCGCCTTC ((((((....)))..))),35.8,-11.1
GAACGCGAAAGCGCTTC ((((((....))).))),48.6,-14.3
GAACGCGAAAGCGGTTTC ((((((....)))..))),41.9,-10.8
GAACGGCGAAAGCCCTTC (((.(((....))).))),32.8,-12.4
GAACGGCGAAAGCCTTC (((.(((....)))))),39.3,-12.4
GAACGGGAAACCGTTC ((((((....)))))),62.8,-37.1
GAACGGGGAAACCCGTCC (.(((((....))))).),42.5,-11.7

Sequence,Tm [1] [°C],folding enthalpy [2] [kcal/mol]
GAACGGGGAAACTCGTTC (((((.(....).))))),50.8,-48.7
GAACGTGGAAACACATTC (((.(((....))).))),32.9,-17.1
GAACGTGGAAACACGTCC (.(((((....))))).),41.3,-13.6
GAACGTGGAAACGTGTTC ((((..(....)..)))),37.5,-14.9
GAACTACGAAAGTATTTC (((.(((....))).))),32.7,-13.6
GAACTCACGAAAGTGTTC (((..(((....)))))),29.2,-14.3
GAACTCCGAAAGGACTTC (((.(((....))).))),29.7,-19.5
GAACTCGCGAAAGCGTTC (((..(((....)))))),27.4,-12.5
GAACTGCGAAAGCATTC (((.(((....)))))),30.9,-11.7
GAACTGCGAAAGCATTTC (((.(((....))).))),38.7,-20.1
GAACTGGGAAACCAATTC (((.(((....))).))),29.2,-12.7
GAACTGGGAAACCAGCTC ((.((((....)))).)),38.5,-19.4
GAACTTGGAAACGAGTTC (((((.(....).))))),44.2,-38
GAAGAACGAAAGTTATTC (((.(((....))).))),42.5,-31.6
GAAGAACGAAAGTTTTC (((.(((....)))))),24.9,-12.6
GAAGAAGGAAACTTCTTC (((((((....))))))),50.6,-48.8
GAAGACGAAAGTCACTTC ((((((....)))..))),35,-17.5
GAAGACGAAAGTCATTC ((((((....))).))),31.4,-14.1
GAAGACGAAAGTCCCTTC ((((((....)))..))),30.8,-13.8
GAAGACGAAAGTCCTTC ((((((....))).))),39.2,-20.8
GAAGACGAAAGTCGTTC ((((((....))).))),37.9,-12.3
GAAGACGAAAGTCTATTC ((((((....)))..))),30.5,-11.4
GAAGACGAAAGTCTGTTC ((((((....)))..))),40,-13.7
